{"source": "ChEMBL document CHEMBL3124818", "about": "“Synthesis and antimicrobial evaluation of amide derivatives of benzodifuran-2-carboxylic acid” (2014)", "format_in_all_cases": "functional", "key": {"[1]": {"test_system": "Staphylococcus aureus", "assay": "Antibacterial activity against Staphylococcus aureus by broth dilution method", "how_it_was_run": "(§1)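 Broth dilution screen. Compounds tested at 40 μg to 600 μg. MIC was read as the lowest concentration preventing visible growth. Solvent controls were included. Ciprofloxacin (antibacterial) and fluconazole (antifungal) were run under similar conditions as reference drugs.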"}, "[2]": {"test_system": "Bacillus subtilis", "assay": "Antibacterial activity against Bacillus subtilis by broth dilution method", "how_it_was_run": "as §1"}, "[3]": {"test_system": "Pseudomonas aeruginosa", "assay": "Antibacterial activity against Pseudomonas aeruginosa by broth dilution method", "how_it_was_run": "as §1"}, "[4]": {"test_system": "Escherichia coli", "assay": "Antibacterial activity against Escherichia coli by broth dilution method", "how_it_was_run": "as §1"}, "[5]": {"test_system": "Candida albicans", "assay": "Antifungal activity against Candida albicans by broth dilution method", "how_it_was_run": "as §1"}}}
{"smiles": "Cc1coc2cc3oc(C(=O)Nc4ccc(Cl)cc4)c(C)c3cc12", "values": [{"measurement": "MIC", "setting": "[1]", "value": 400, "unit": "µg/mL"}, {"measurement": "MIC", "setting": "[2]", "value": 200, "unit": "µg/mL"}, {"measurement": "MIC", "setting": "[3]", "value": "≥ 600", "unit": "µg/mL"}, {"measurement": "MIC", "setting": "[4]", "value": 200, "unit": "µg/mL"}, {"measurement": "MIC", "setting": "[5]", "value": "≥ 600", "unit": "µg/mL"}]}
{"smiles": "Cc1coc2cc3oc(C(=O)N4CCCC4)c(C)c3cc12", "values": [{"measurement": "MIC", "setting": "[1]", "value": 160, "unit": "µg/mL"}, {"measurement": "MIC", "setting": "[2]", "value": 400, "unit": "µg/mL"}, {"measurement": "MIC", "setting": "[3]", "value": "≥ 600", "unit": "µg/mL"}, {"measurement": "MIC", "setting": "[4]", "value": 400, "unit": "µg/mL"}, {"measurement": "MIC", "setting": "[5]", "value": 600, "unit": "µg/mL"}]}
{"smiles": "Cc1coc2cc3oc(C(=O)N4CCCCC4)c(C)c3cc12", "values": [{"measurement": "MIC", "setting": "[1]", "value": 400, "unit": "µg/mL"}, {"measurement": "MIC", "setting": "[2]", "value": 200, "unit": "µg/mL"}, {"measurement": "MIC", "setting": "[3]", "value": "≥ 600", "unit": "µg/mL"}, {"measurement": "MIC", "setting": "[4]", "value": 600, "unit": "µg/mL"}, {"measurement": "MIC", "setting": "[5]", "value": "≥ 600", "unit": "µg/mL"}]}
{"smiles": "COc1ccc(NC(=O)c2oc3cc4occ(C)c4cc3c2C)cc1", "values": [{"measurement": "MIC", "setting": "[1]", "value": 160, "unit": "µg/mL"}, {"measurement": "MIC", "setting": "[2]", "value": 400, "unit": "µg/mL"}, {"measurement": "MIC", "setting": "[3]", "value": "≥ 600", "unit": "µg/mL"}, {"measurement": "MIC", "setting": "[4]", "value": "≥ 600", "unit": "µg/mL"}, {"measurement": "MIC", "setting": "[5]", "value": "≥ 600", "unit": "µg/mL"}]}
{"smiles": "CCN(CC)C(=O)c1oc2cc3occ(C)c3cc2c1C", "values": [{"measurement": "MIC", "setting": "[1]", "value": 160, "unit": "µg/mL"}, {"measurement": "MIC", "setting": "[2]", "value": 400, "unit": "µg/mL"}, {"measurement": "MIC", "setting": "[3]", "value": 600, "unit": "µg/mL"}, {"measurement": "MIC", "setting": "[4]", "value": 400, "unit": "µg/mL"}, {"measurement": "MIC", "setting": "[5]", "value": 600, "unit": "µg/mL"}]}
{"smiles": "Cc1coc2cc3oc(C(=O)N4CCOCC4)c(C)c3cc12", "values": [{"measurement": "MIC", "setting": "[1]", "value": 400, "unit": "µg/mL"}, {"measurement": "MIC", "setting": "[2]", "value": 200, "unit": "µg/mL"}, {"measurement": "MIC", "setting": "[3]", "value": "≥ 600", "unit": "µg/mL"}, {"measurement": "MIC", "setting": "[4]", "value": 600, "unit": "µg/mL"}, {"measurement": "MIC", "setting": "[5]", "value": "≥ 600", "unit": "µg/mL"}]}
{"smiles": "Cc1coc2cc3oc(C(=O)Nc4ccc(C(=O)O)cc4)c(C)c3cc12", "values": [{"measurement": "MIC", "setting": "[1]", "value": 600, "unit": "µg/mL"}, {"measurement": "MIC", "setting": "[2]", "value": 160, "unit": "µg/mL"}, {"measurement": "MIC", "setting": "[3]", "value": 600, "unit": "µg/mL"}, {"measurement": "MIC", "setting": "[4]", "value": 400, "unit": "µg/mL"}, {"measurement": "MIC", "setting": "[5]", "value": 600, "unit": "µg/mL"}]}
{"smiles": "O=C(O)c1cn(C2CC2)c2cc(N3CCNCC3)c(F)cc2c1=O", "note": "[CIPROFLOXACIN]", "values": [{"measurement": "MIC", "setting": "[1]", "value": 5, "unit": "µg/mL"}, {"measurement": "MIC", "setting": "[2]", "value": 2, "unit": "µg/mL"}, {"measurement": "MIC", "setting": "[3]", "value": 7.5, "unit": "µg/mL"}, {"measurement": "MIC", "setting": "[4]", "value": 15, "unit": "µg/mL"}]}
{"smiles": "Cc1coc2cc3oc(C(=O)Nc4ccc(O)cc4)c(C)c3cc12", "values": [{"measurement": "MIC", "setting": "[1]", "value": 600, "unit": "µg/mL"}, {"measurement": "MIC", "setting": "[2]", "value": 200, "unit": "µg/mL"}, {"measurement": "MIC", "setting": "[3]", "value": "≥ 600", "unit": "µg/mL"}, {"measurement": "MIC", "setting": "[4]", "value": 600, "unit": "µg/mL"}, {"measurement": "MIC", "setting": "[5]", "value": "≥ 600", "unit": "µg/mL"}]}
{"smiles": "OC(Cn1cncn1)(Cn1cncn1)c1ccc(F)cc1F", "note": "[FLUCONAZOLE]", "values": [{"measurement": "MIC", "setting": "[5]", "value": 5, "unit": "µg/mL"}]}
{"smiles": "Cc1coc2cc3oc(C(=O)Nc4ccccc4)c(C)c3cc12", "values": [{"measurement": "MIC", "setting": "[1]", "value": 600, "unit": "µg/mL"}, {"measurement": "MIC", "setting": "[2]", "value": 400, "unit": "µg/mL"}, {"measurement": "MIC", "setting": "[3]", "value": 600, "unit": "µg/mL"}, {"measurement": "MIC", "setting": "[4]", "value": 600, "unit": "µg/mL"}, {"measurement": "MIC", "setting": "[5]", "value": 600, "unit": "µg/mL"}]}
{"smiles": "Cc1ccc(NC(=O)c2oc3cc4occ(C)c4cc3c2C)cc1", "values": [{"measurement": "MIC", "setting": "[1]", "value": 200, "unit": "µg/mL"}, {"measurement": "MIC", "setting": "[2]", "value": 200, "unit": "µg/mL"}, {"measurement": "MIC", "setting": "[3]", "value": "≥ 600", "unit": "µg/mL"}, {"measurement": "MIC", "setting": "[4]", "value": "≥ 600", "unit": "µg/mL"}, {"measurement": "MIC", "setting": "[5]", "value": "≥ 600", "unit": "µg/mL"}]}
{"smiles": "Cc1coc2cc3oc(C(=O)N4CCc5ccccc5C4)c(C)c3cc12", "values": [{"measurement": "MIC", "setting": "[1]", "value": 400, "unit": "µg/mL"}, {"measurement": "MIC", "setting": "[2]", "value": 160, "unit": "µg/mL"}, {"measurement": "MIC", "setting": "[3]", "value": "≥ 600", "unit": "µg/mL"}, {"measurement": "MIC", "setting": "[4]", "value": "≥ 600", "unit": "µg/mL"}, {"measurement": "MIC", "setting": "[5]", "value": 600, "unit": "µg/mL"}]}
